From ChEMBL document CHEMBL1154886, “DNA-damaging, mutagenic, and clastogenic activities of gentiopicroside isolated from Cephalaria kotschyi roots” (J Nat Prod, 2010)

How the values were obtained:
[1] = Mutagenic activity in Salmonella Typhimurium TA102 assessed as increase in number of revertants at 40 ug/plate by Ames test absence of S9 fraction (Rvb=290+/-10); type: toxicity; settings: salmonella enterica subsp. enterica serovar typhimurium
How it was run: (§1)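 Microsuspension Ames test, with and without rat liver S9 mix. The S9 is from male Sprague-Dawley rats given Aroclor 1254 (26 mg/mL protein); the final mix is 4% S9, 10 mM G6P and 8 mM NADP. Triplicate plates are incubated 48 h at 37 °C and colonies counted automatically. Values are mean ± SD revertants per plate, tested against spontaneous revertants (Rvb) by Dunnett test.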

[2] = Mutagenic activity in Salmonella typhimurium TA100 assessed as increase in number of revertants at 100 ug/plate by Ames test presence of S9 fraction (Rvb=124+/-13); type: toxicity; settings: salmonella enterica subsp. enterica serovar typhimurium; how it was run: as §1
[3] = Mutagenic activity in Salmonella Typhimurium TA98 assessed as increase in number of revertants at 80 ug/plate by Ames test absence of S9 fraction (Rvb=22+/- 4); type: toxicity; settings: salmonella enterica subsp. enterica serovar typhimurium; how it was run: as §1
[4] = Mutagenic activity in Salmonella typhimurium TA100 assessed as increase in number of revertants at 80 ug/plate by Ames test absence of S9 fraction (Rvb=108+/-5); type: toxicity; settings: salmonella enterica subsp. enterica serovar typhimurium; how it was run: as §1
[5] = Mutagenic activity in Salmonella Typhimurium TA97a assessed as increase in number of revertants at 40 ug/plate by Ames test absence of S9 fraction (Rvb=146+/- 8); type: toxicity; settings: salmonella enterica subsp. enterica serovar typhimurium; how it was run: as §1
[6] = Mutagenic activity in Salmonella typhimurium TA98 assessed as increase in number of revertants at 60 ug/plate by Ames test absence of S9 fraction (Rvb=22+/- 4); type: toxicity; settings: salmonella enterica subsp. enterica serovar typhimurium; how it was run: as §1
[7] = Mutagenic activity in Salmonella typhimurium TA97a assessed as increase in number of revertants at 80 ug/plate by Ames test presence of S9 fraction (Rvb=154+/-18); type: toxicity; settings: salmonella enterica subsp. enterica serovar typhimurium; how it was run: as §1
[8] = Mutagenic activity in Salmonella Typhimurium TA97a assessed as increase in number of revertants at 80 ug/plate by Ames test absence of S9 fraction (Rvb=146+/- 8); type: toxicity; settings: salmonella enterica subsp. enterica serovar typhimurium; how it was run: as §1
[9] = Mutagenic activity in Salmonella typhimurium TA98 assessed as increase in number of revertants at 40 ug/plate by Ames test absence of S9 fraction (Rvb=22+/- 4); type: toxicity; settings: salmonella enterica subsp. enterica serovar typhimurium; how it was run: as §1
[10] = Mutagenic activity in Salmonella Typhimurium TA102 assessed as increase in number of revertants at 80 ug/plate by Ames test absence of S9 fraction (Rvb=290+/-10); type: toxicity; settings: salmonella enterica subsp. enterica serovar typhimurium; how it was run: as §1
[11] = Mutagenic activity in Salmonella Typhimurium TA100 assessed as increase in number of revertants at 60 ug/plate by Ames test presence of S9 fraction (Rvb=124+/-13); type: toxicity; settings: salmonella enterica subsp. enterica serovar typhimurium; how it was run: as §1
[12] = Mutagenic activity in Salmonella Typhimurium TA102 assessed as increase in number of revertants at 100 ug/plate by Ames test presence of S9 fraction (Rvb=369+/-34); type: toxicity; settings: salmonella enterica subsp. enterica serovar typhimurium; how it was run: as §1
[13] = Mutagenic activity in Salmonella Typhimurium TA97a assessed as increase in number of revertants at 100 ug/plate by Ames test absence of S9 fraction (Rvb=146+/- 8); type: toxicity; settings: salmonella enterica subsp. enterica serovar typhimurium; how it was run: as §1
[14] = Mutagenic activity in Salmonella Typhimurium TA98 assessed as increase in number of revertants at 80 ug/plate by Ames test presence of S9 fraction (Rvb=34+/- 4); type: toxicity; settings: salmonella enterica subsp. enterica serovar typhimurium; how it was run: as §1
[15] = Mutagenic activity in Salmonella typhimurium TA98 assessed as increase in number of revertants at 40 ug/plate by Ames test presence of S9 fraction (Rvb=34+/- 4); type: toxicity; settings: salmonella enterica subsp. enterica serovar typhimurium; how it was run: as §1
[16] = Mutagenic activity in Salmonella Typhimurium TA100 assessed as increase in number of revertants at 100 ug/plate by Ames test absence of S9 fraction (Rvb=108+/-5); settings: salmonella enterica subsp. enterica serovar typhimurium
[17] = Mutagenic activity in Salmonella typhimurium TA98 assessed as increase in number of revertants at 60 ug/plate by Ames test presence of S9 fraction (Rvb=34+/- 4); type: toxicity; settings: salmonella enterica subsp. enterica serovar typhimurium; how it was run: as §1
[18] = Mutagenic activity in Salmonella Typhimurium TA102 assessed as increase in number of revertants at 60 ug/plate by Ames test presence of S9 fraction (Rvb=369+/-34); type: toxicity; settings: salmonella enterica subsp. enterica serovar typhimurium; how it was run: as §1
[19] = Mutagenic activity in Salmonella Typhimurium TA97a assessed as increase in number of revertants at 40 ug/plate by Ames test presence of S9 fraction (Rvb=154+/-18); type: toxicity; settings: salmonella enterica subsp. enterica serovar typhimurium; how it was run: as §1
[20] = Mutagenic activity in Salmonella Typhimurium TA100 assessed as increase in number of revertants at 40 ug/plate by Ames test absence of S9 fraction (Rvb=108+/-5); type: toxicity; settings: salmonella enterica subsp. enterica serovar typhimurium; how it was run: as §1
[21] = Mutagenic activity in Salmonella typhimurium TA97a assessed as increase in number of revertants at 60 ug/plate by Ames test absence of S9 fraction (Rvb=146+/- 8); type: toxicity; settings: salmonella enterica subsp. enterica serovar typhimurium; how it was run: as §1
[22] = Mutagenic activity in Salmonella Typhimurium TA97a assessed as increase in number of revertants at 100 ug/plate by Ames test presence of S9 fraction (Rvb=154+/-18); type: toxicity; settings: salmonella enterica subsp. enterica serovar typhimurium; how it was run: as §1
[23] = Mutagenic activity in Salmonella Typhimurium TA102 assessed as increase in number of revertants at 40 ug/plate by Ames test presence of S9 fraction (Rvb=369+/-34); type: toxicity; settings: salmonella enterica subsp. enterica serovar typhimurium; how it was run: as §1
[24] = Mutagenic activity in Salmonella Typhimurium TA98 assessed as increase in number of revertants at 100 ug/plate by Ames test absence of S9 fraction (Rvb=22+/- 4); type: toxicity; settings: salmonella enterica subsp. enterica serovar typhimurium; how it was run: as §1
[25] = Mutagenic activity in Salmonella Typhimurium TA102 assessed as increase in number of revertants at 100 ug/plate by Ames test absence of S9 fraction (Rvb=290+/-10); type: toxicity; settings: salmonella enterica subsp. enterica serovar typhimurium; how it was run: as §1
[26] = Mutagenic activity in Salmonella Typhimurium TA98 assessed as increase in number of revertants at 100 ug/plate by Ames test presence of S9 fraction (Rvb=34+/- 4); type: toxicity; settings: salmonella enterica subsp. enterica serovar typhimurium; how it was run: as §1
[27] = Mutagenic activity in Salmonella typhimurium TA102 assessed as increase in number of revertants at 80 ug/plate by Ames test presence of S9 fraction (Rvb=369+/-34); type: toxicity; settings: salmonella enterica subsp. enterica serovar typhimurium; how it was run: as §1
[28] = system: CHO; experiment: Cytotoxicity activity against CHO cells assessed as cell viability after 24 hrs by WST1 test; type: cell-based, Cricetulus griseus; settings: chinese hamster
How it was run: (§2)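 CHO-K1 cells in McCoy's 5A with 10% fetal calf serum are seeded and incubated overnight at 37 °C, 5% CO2. A range of compound concentrations is added in triplicate cultures (final DMSO below 0.2%) for 2 or 24 h. Cells are washed three times in PBS, then given 10% WST1 in medium for 30 min. Viability is read as absorbance at 450 nm.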

[29] = Mutagenic activity in Salmonella typhimurium TA100 assessed as increase in number of revertants at 60 ug/plate by Ames test absence of S9 fraction (Rvb=108+/-5); type: toxicity; settings: salmonella enterica subsp. enterica serovar typhimurium; how it was run: as §1
[30] = Cytotoxicity activity against CHO cells assessed as cell viability after 2 hrs by WST1 test; type: cell-based, Cricetulus griseus; settings: chinese hamster, read-out: Activity; how it was run: as §2
[31] = Mutagenic activity in Salmonella Typhimurium TA102 assessed as increase in number of revertants at 60 ug/plate by Ames test absence of S9 fraction (Rvb=290+/-10); type: toxicity; settings: salmonella enterica subsp. enterica serovar typhimurium; how it was run: as §1
[32] = Mutagenic activity in Salmonella typhimurium TA100 assessed as increase in number of revertants at 40 ug/plate by Ames test presence of S9 fraction (Rvb=124+/-13); type: toxicity; settings: salmonella enterica subsp. enterica serovar typhimurium; how it was run: as §1
[33] = Mutagenic activity in Salmonella typhimurium TA97a assessed as increase in number of revertants at 60 ug/plate by Ames test presence of S9 fraction (Rvb=154+/-18); type: toxicity; settings: salmonella enterica subsp. enterica serovar typhimurium; how it was run: as §1
[34] = Mutagenic activity in Salmonella Typhimurium TA100 assessed as increase in number of revertants at 80 ug/plate by Ames test presence of S9 fraction (Rvb=124+/-13); type: toxicity; settings: salmonella enterica subsp. enterica serovar typhimurium; how it was run: as §1
[35] = Mutagenic activity in Salmonella typhimurium TA97a assessed as increase in number of revertants at 0.002 ug/plate by Ames test absence of S9 fraction (Rvb=146+/- 8); type: toxicity; settings: salmonella enterica subsp. enterica serovar typhimurium; how it was run: as §1

C=C[C@@H]1C2=CCOC(=O)C2=CO[C@H]1O[C@@H]1O[C@H](CO)[C@@H](O)[C@H](O)[C@H]1O [GENTIOPICROSIDE]
Activity [1]: 368 | Activity [2]: 138 | Activity [3]: 26 | Activity [4]: 138 | Activity [5]: 188 | Activity [6]: 22 | Activity [7]: 178 | Activity [8]: 180 | Activity [9]: 19 | Activity [10]: 395 | Activity [11]: 116 | Activity [12]: 385 | Activity [13]: 180 | Activity [14]: 28 | Activity [15]: 32 | Activity [16]: 136 | Activity [17]: 29 | Activity [18]: 385 | Activity [19]: 274 | Activity [20]: 117 | Activity [21]: 174 | Activity [22]: 173 | Activity [23]: 376 | Activity [24]: 26 | Activity [25]: 392 | Activity [26]: 31 | Activity [27]: 413 | Activity [28]: Non-toxic | Activity [29]: 135 | viability at 2 h [30]: 95% | Activity [31]: 378 | Activity [32]: 119 | Activity [33]: 186 | Activity [34]: 140

COc1ccc2nc3cc(Cl)ccc3c(NCCCNCCCl)c2c1
Activity [35]: 1287
